The record followed here is ChEMBL document CHEMBL4616614, “Discovery of thieno[2,3-d]pyrimidin-4(3H)-one derivatives as a new class of ROCK inhibitors” (Bioorg Med Chem Lett, 2020).

The structures appear in SMILES notation. A value given as a limit tells only on which side of the number the result lay.

In test [1] the target is Rho-associated protein kinase 1 (Homo sapiens, UniProt Q13464). As to the kind of experiment: Inhibition of recombinant human ROCK1 (17 to 535 residues) using KEAKEKRQEQIAKRRRLSSLRASTSKSGGSQK as substrate incubated for 40 mins in presence of [gamma-33P]ATP by radiometric scintillation assay. The essentials: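 IC50 values determined through a commercial kinase profiling service, with ATP at 10 µM.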

Test [2] has as its target Rho-associated protein kinase 2 (Homo sapiens, UniProt O75116). The test can be described thus: Inhibition of recombinant human ROCK2 (11 to 552 residues) using KEAKEKRQEQIAKRRRLSSLRASTSKSGGSQK as substrate incubated for 40 mins in presence of [gamma-33P]ATP by radiometric scintillation assay.

Sequence of Rho-associated protein kinase 1 (Q13464 whole entry, the tested form may be a part): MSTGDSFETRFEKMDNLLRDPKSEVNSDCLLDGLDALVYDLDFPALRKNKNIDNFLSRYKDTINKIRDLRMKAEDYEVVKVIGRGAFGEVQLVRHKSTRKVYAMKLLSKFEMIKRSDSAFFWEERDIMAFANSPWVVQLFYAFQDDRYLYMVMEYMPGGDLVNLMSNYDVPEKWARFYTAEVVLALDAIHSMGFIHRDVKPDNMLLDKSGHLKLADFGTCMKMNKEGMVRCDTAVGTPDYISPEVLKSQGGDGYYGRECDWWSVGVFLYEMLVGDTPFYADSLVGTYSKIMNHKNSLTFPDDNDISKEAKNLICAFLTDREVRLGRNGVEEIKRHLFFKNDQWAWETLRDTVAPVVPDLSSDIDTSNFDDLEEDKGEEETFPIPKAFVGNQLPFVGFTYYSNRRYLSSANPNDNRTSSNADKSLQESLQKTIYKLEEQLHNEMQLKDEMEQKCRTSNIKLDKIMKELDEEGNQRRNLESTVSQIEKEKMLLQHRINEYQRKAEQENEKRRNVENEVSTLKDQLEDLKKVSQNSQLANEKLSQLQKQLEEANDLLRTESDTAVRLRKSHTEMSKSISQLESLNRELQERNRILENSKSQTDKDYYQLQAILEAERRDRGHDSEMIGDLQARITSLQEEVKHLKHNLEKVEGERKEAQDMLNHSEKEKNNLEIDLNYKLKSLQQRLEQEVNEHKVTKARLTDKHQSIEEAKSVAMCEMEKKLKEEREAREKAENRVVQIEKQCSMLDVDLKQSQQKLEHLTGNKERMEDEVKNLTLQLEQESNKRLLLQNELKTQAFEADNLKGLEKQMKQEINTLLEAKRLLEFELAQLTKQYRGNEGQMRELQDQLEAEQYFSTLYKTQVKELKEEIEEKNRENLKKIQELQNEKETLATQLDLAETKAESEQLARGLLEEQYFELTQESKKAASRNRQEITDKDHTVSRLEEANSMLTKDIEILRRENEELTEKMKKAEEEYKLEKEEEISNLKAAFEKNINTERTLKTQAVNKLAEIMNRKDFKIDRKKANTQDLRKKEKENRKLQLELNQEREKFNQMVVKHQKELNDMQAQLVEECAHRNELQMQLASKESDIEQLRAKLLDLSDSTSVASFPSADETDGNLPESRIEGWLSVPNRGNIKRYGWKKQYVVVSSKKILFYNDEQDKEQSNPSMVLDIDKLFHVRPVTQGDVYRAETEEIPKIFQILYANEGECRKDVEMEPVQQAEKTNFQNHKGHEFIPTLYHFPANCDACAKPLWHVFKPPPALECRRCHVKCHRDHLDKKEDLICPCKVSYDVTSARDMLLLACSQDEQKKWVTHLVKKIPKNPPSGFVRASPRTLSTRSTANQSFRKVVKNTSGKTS
Sequence of Rho-associated protein kinase 2 (O75116 whole entry, the tested form may be a part): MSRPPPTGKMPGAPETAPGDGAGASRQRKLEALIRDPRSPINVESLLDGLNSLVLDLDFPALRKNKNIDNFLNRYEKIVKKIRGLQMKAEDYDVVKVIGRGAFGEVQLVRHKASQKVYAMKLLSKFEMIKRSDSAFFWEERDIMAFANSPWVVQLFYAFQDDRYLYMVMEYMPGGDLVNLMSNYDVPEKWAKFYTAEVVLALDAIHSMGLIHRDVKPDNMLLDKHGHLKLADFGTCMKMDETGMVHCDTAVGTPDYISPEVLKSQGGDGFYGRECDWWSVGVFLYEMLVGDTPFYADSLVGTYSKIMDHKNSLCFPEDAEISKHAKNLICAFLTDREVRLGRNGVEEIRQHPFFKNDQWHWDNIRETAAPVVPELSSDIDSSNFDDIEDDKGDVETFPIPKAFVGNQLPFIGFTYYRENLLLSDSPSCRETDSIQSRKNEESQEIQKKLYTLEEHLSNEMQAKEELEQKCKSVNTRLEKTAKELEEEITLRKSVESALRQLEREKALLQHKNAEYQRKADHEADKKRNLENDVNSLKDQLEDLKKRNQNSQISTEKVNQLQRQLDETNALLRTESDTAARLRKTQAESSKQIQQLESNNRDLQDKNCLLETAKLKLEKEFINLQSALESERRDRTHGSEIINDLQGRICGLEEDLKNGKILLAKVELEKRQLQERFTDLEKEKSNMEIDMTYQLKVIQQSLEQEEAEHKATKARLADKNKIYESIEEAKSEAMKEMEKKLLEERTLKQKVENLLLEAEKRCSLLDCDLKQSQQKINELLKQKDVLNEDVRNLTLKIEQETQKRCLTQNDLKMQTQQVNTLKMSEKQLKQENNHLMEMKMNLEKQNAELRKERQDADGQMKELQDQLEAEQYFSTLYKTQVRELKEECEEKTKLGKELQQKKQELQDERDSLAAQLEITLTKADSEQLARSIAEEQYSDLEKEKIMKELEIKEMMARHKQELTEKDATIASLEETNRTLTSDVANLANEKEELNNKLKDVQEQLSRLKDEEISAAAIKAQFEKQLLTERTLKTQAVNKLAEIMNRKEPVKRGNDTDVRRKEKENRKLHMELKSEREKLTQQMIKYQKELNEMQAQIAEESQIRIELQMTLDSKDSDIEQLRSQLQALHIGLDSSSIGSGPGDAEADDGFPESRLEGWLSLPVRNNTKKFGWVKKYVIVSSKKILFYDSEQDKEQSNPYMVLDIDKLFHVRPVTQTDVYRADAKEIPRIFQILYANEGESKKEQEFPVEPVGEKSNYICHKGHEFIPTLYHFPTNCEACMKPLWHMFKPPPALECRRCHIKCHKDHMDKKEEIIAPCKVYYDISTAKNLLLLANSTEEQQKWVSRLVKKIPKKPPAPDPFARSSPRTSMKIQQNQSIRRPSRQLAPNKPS

In the case of `COc1cccc(Cn2cnc3sc(-c4ccnc(F)c4)cc3c2=O)c1`, the results for the IC50 in test [1] and in test [2] were 1050 nM and 83 nM, respectively.

`Nc1cc(-c2cc3c(=O)n(Cc4cccc(F)c4)cnc3s2)ccn1`: the IC50 in test [1] came to 34 nM; in test [2] it was 5 nM.

In the case of `COc1cccc(Cn2ccc3cc(-c4ccc5[nH]ncc5c4)ccc3c2=O)c1`, the IC50 in test [1] is 1880 nM; in test [2] it was 107 nM.

As for `COc1cccc(Cn2cnc3sc(-c4cccnc4)cc3c2=O)c1`, the 50% inhibitory concentration (IC50) was over 10000 nM in test [1] and 3480 nM in test [2].

In the case of `COc1cccc(Cn2cnc3sc(-c4ccc5[nH]ncc5c4)cc3c2=O)c1`, the IC50 amounted to 20 nM in test [1] and 2 nM in test [2].

For `COc1cccc(Cn2ncc3cc(-c4ccc5[nH]ncc5c4)ccc3c2=O)c1`, the IC50 is over 10000 nM in test [1] and 398 nM in test [2].

Turning to `COc1cccc(Cn2cnc3sc(-c4ccnc(Cl)c4)cc3c2=O)c1`, the IC50 in test [1] was over 10000 nM; in test [2], 501 nM.

For the compound `COc1ccc(Cn2cnc3sc(-c4ccnc(N)c4)cc3c2=O)cc1`, the IC50 in test [1] was found to be 1440 nM; in test [2], 46 nM.

Regarding `COc1cccc(Cn2cnc3sc(-c4ccc(N)nc4)cc3c2=O)c1`, the IC50 in test [1] and in test [2] was over 10000 nM in each case.

On to `COc1ccc(Cn2cnc3sc(-c4ccnc(N)c4)cc3c2=O)cc1OC`, for which the IC50 in test [1] is over 10000 nM; in test [2], 219 nM.

Turning to `COc1cccc(Cn2cnc3cc(-c4ccc5[nH]ncc5c4)ccc3c2=O)c1`, the IC50 in test [1] amounted to 3110 nM; in test [2], 88 nM.

On to `COc1ccc(Cn2cnc3sc(-c4ccnc5[nH]ccc45)cc3c2=O)cc1OC`, for which the IC50 is 25 nM in test [1] and 4 nM in test [2].

On to `COc1cccc(Cn2cnc3sc(-c4cccc5[nH]ccc45)cc3c2=O)c1`, for which the IC50 in test [1] was over 10000 nM; in test [2], 583 nM.

Turning to `COc1ccc(Cn2cnc3sc(-c4ccnc5[nH]ccc45)cc3c2=O)cc1`, the IC50 in test [1] was determined as 13 nM; in test [2], 2 nM.

In the case of `COc1cccc(Cn2cnc3sc(-c4ccncc4)cc3c2=O)c1`, the IC50 was 45 nM in test [1] and 6 nM in test [2].

As to `Nc1cc(-c2cc3c(=O)n(Cc4cccc(C(F)(F)F)c4)cnc3s2)ccn1`, the IC50 worked out at 490 nM in test [1] and 25 nM in test [2].

In the case of `COc1cc(Cn2cnc3sc(-c4ccnc5[nH]ccc45)cc3c2=O)cc(OC)c1`, the values for the IC50 in test [1] and in test [2] were 74 nM and 4 nM, respectively.

`COc1cccc(Cn2cnc3sc(-c4ccnc(N)c4)cc3c2=O)c1`: the half-inhibitory concentration (IC50) in test [1] stood at 18 nM; in test [2], 1 nM.

Regarding `COc1cccc(Cn2cnc3sc(-c4ccnc(C)c4)cc3c2=O)c1`, the IC50 in test [1] is 2510 nM; in test [2] it was 42 nM.

`COc1cccc(CN2CCc3cc(-c4ccc5[nH]ncc5c4)ccc3C2=O)c1`: the IC50 in test [1] is 2060 nM; in test [2], 632 nM.

Take `COc1cccc(Cn2cnc3sc(-c4ccnc(OC)c4)cc3c2=O)c1`: the IC50 was over 10000 nM in test [1] and 6910 nM in test [2].

In the case of `O=c1c2cc(-c3ccnc4[nH]ccc34)sc2ncn1Cc1cccc(F)c1`, the IC50 in test [1] is 13 nM; in test [2], 1 nM.

Take `COc1cc(Cn2cnc3sc(-c4ccnc(N)c4)cc3c2=O)cc(OC)c1`: the IC50 in test [1] is over 10000 nM; in test [2] it was 58 nM.

As for `COc1cccc(Cn2cnc3sc(-c4ccnc5[nH]ccc45)cc3c2=O)c1`, the IC50 in test [1] was 4 nM; in test [2] it was 1 nM.

For `O=c1c2cc(-c3ccnc4[nH]ccc34)sc2ncn1Cc1cccc(C(F)(F)F)c1`, the figures for the IC50 in test [1] and in test [2] were 110 nM and 7 nM, respectively.

With `COc1cccc(Cn2cnc3sc(-c4ccc(-c5ccncc5)cc4)cc3c2=O)c1`, the IC50 in test [1] and in test [2] was over 10000 nM each time.
